# Laboratory results: PubChem BioAssay AID624074 (Broad Institute, 2012)
# Activity calls are given as the source filed them.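 The calls were made as follows: active = fitted curve reaches a 35% growth drop -35 below twice the top tested dose; inactive = activity in the wrong direction, or the rest.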
# Test system: P. aeruginosa PAK ΔmexAB-oprM growth with EDDHA, OD600, 28 h
# Assay: efflux-deficient P. aeruginosa PAK growth delay, dose response, whole organism, PAK mexAB-OprM mutant, OD600, EDDHA, dry powder, set 4 (AID 624074)
# Details: not given
# How it was run: (§1)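 Test system: P. aeruginosa PAK ΔmexAB-oprM bacteria | Also added: 2 µM EDDHA chelator | Schedule: Compound exposure of 28 h at 30 °C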
row,Compound,AC35 [µM]
1,N#CC(c1ccc(F)cc1)c1cccc(C(F)(F)F)n1 (stereo unspecified),25.6
2,N#CC(c1cccc(Cl)n1)c1ccc(Cl)cc1F (stereo unspecified),47.5
3,N#CC(c1ccc(Cl)cc1)c1ncccc1Cl (stereo unspecified),56.2
4,N#CC(c1ccc(Cl)cc1)c1cccc(C(F)(F)F)n1 (stereo unspecified),29
5,N#CC(c1cccc(C(F)(F)F)n1)c1ccc(Cl)cc1F (stereo unspecified),37.8
6,N#CC(c1ccc(Cl)cc1)c1cccc(Cl)n1 (stereo unspecified),60.3
7,N#CC(c1ccc(Cl)cc1)c1ccc(Cl)cn1 (stereo unspecified),72

# Test system: not listed separately
# Assay: as above
# Details: P. aeruginosa PAK ΔmexAB-oprM growth with EDDHA, OD600, 28 h; at 100 µM (top of the series)
# How it was run: as §1
row,Compound,"activity change, negative = growth inhibition"
1,CCCCC(C#N)c1ccc(F)cn1 (stereo unspecified),-15.7% (inactive)
2,COCCC(C#N)c1ccc(F)cc1 (stereo unspecified),-11.9% (inactive)
3,COCCNC(C#N)c1ccc(Cl)cc1 (stereo unspecified),-1.19% (inactive)
4,CCCCC(c1ccc(Cl)cc1)c1nn[nH]n1 (stereo unspecified),-10.1% (inactive)
